# Screening results from PubChem BioAssay.
# Only some compounds are listed: those with a hit (about 6.6% of all), similar ones and a draw of the others.
# PostGolgi yeast: growth inhibition of a yeast mutant, post-Golgi transport screen | post-Golgi transport phenotypic cell assay | inhibition, % at 10 µM | hit rate 0.9% among 98,000 | AID 739;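 further: yeast cells grown in 1536-well plates; yeast grown about 18 h at 30C before absorbance read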
# Her2 expr inh: inhibitors of human Her2 kinase expression | P04626 | SKBR-3 HER2 protein level, AlphaScreen, 18-24 h; stronger effect = lower value | HER2 level % of control, % at 10 µM | hit rate 0.69% among 65,000 | AID 645;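 active means HER2 level under 5% of the carrier-only control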
# PostGolgi ctrl: growth of the yeast control strain, post-Golgi counter-screen | efflux-deficient yeast background strain, growth absorbance A615, 16 h | inhibition, % at 10 µM | hit rate 5% among 98,000
# tolC growth inh: growth inhibitors of E. coli BW25113 tolC mutant. OD615. growth inhibition, % at 10 µM (by protocol). hit rate 2.2% among 65,000;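 active means growth inhibition at or above a cutoff equal to the mean over every tested compound plus 3 SD, cut at about 60% in these data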;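 further: growth measured after 20 h incubation at 37 °C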
#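 Test system: E. coli BW25113 ΔtolC::kan bacteria; incubation: 37 °C, 20 h exposure; medium: LB broth supplemented with 50 µg/mL kanamycin; read-out basis: percent growth inhibition; signal: A615 absorbance measurement; compound: 10 µM final, single dose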
# Ecoli WT expand: blocks growth of wild type E. coli BW25113; OD600 absorbance; growth inhibition, % at 100 µM; hit rate 0.15% among 98,000; AID 710;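 active means growth inhibition above about 50% at one test dose, limit read from the data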;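 further: growth measured after 20 h incubation at 37 °C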
# A number is an active result; i = inactive; nt = no result shown. Unless noted, no stated cut-off is given here; in the data, active means inhibition above about 30%; inactive means the rest.
SMILES,PostGolgi yeast,Her2 expr inh,PostGolgi ctrl,tolC growth inh,Ecoli WT expand
COC(=O)c1c(C)c2c(C)cc3ccccn3c-2c1C(=O)OC,i,nt,i,nt,i
Cc1c(C(=O)NC(C)CN2CCCCC2)oc2ccccc12 (configuration not stated),i,i,i,i,i
O=C(CSc1ccc2c(c1)OCCO2)NCc1ccco1,i,i,i,i,i
CCOC(=O)C1CCN(C(=O)CNS(=O)(=O)c2cccs2)CC1,i,i,i,i,i
Cc1ccc(C(=O)CSc2nc3cc(S(=O)(=O)N4CCOCC4)ccc3o2)cc1,i,i,38.5,i,i
Cc1cc(C)c(C#N)c(SCC(=O)OC2CCCCC2)n1,i,i,i,73.2,i
CCN(c1ccccc1)S(=O)(=O)c1ccc(NCC2COc3ccccc3O2)nc1 (configuration not stated),i,i,55.6,61.6,i
CCn1c(NCc2cc(Br)ccc2NS(=O)(=O)c2ccc(C)cc2)nc2ccccc21,i,nt,i,nt,i
O=C(CSc1nnc2scc(-c3ccccc3)n12)Nc1ccc2c(c1)OCCO2,i,i,37,i,i
CCNC(=O)[C@@H]1CCCN1C(=O)[C@H](CCCN=C(N)N)NC(=O)[C@H](CC(C)C)NC(=O)[C@@H](CC(C)C)NC(=O)[C@H](Cc1ccc(O)cc1)NC(=O)[C@H](CO)NC(=O)[C@H](Cc1c[nH]c2ccccc12)NC(=O)[C@H](Cc1cnc[nH]1)NC(=O)[C@@H]1CCC(=O)N1,nt,i,nt,i,nt
CCC(C)(C)NC(=O)C(c1cccnc1)N(CCOC)C(=O)Cn1nnc2ccccc21 (configuration not stated),i,i,i,i,i
O=C1CC(C(=O)N(c2cccc(F)c2)C(C(=O)NC2CCCC2)c2ccccn2)CS1 (configuration not stated),i,i,37.3,i,i
CCn1cc(S(=O)(=O)CC(=O)N2CCc3ccccc32)c2ccccc21,nt,1.6,nt,i,nt
COC(=O)c1c(C)n(-c2ccccc2)c2ccc(O)cc12,i,i,43,i,i
CCCn1cc(S(=O)(=O)CC(=O)N2CCc3ccccc32)c2ccccc21,i,i,i,i,i
Cc1ccc(NC(=S)C2=C(O)c3ccccc3N(C)S2(=O)=O)cc1,i,nt,i,nt,i
COC(=O)c1c(C)n(-c2ccc(C)cc2)c2ccc(O)cc12,i,nt,47,nt,i
CCN(c1ccc(NC(=O)CN2C(=O)NC3(CCOc4ccccc43)C2=O)cc1)C(C)C (configuration not stated),i,nt,i,nt,i
C=CCn1c(NC(C)c2cc(Cl)ccc2O)nc2ccccc21 (configuration not stated),i,i,32,100,i
O=c1ccc(/C=C/c2ccccc2)nn1Cc1ccc(Cl)cc1Cl,i,nt,i,nt,i
Fc1cccc(Cl)c1Cn1nnc(-c2ccc(N3CCOCC3)cc2)n1,i,nt,i,nt,i
Cn1c(=O)c2c(SCc3cccc(C(F)(F)F)c3)nc(-c3ccco3)nc2n(C)c1=O,i,-4.9,i,i,i
COc1cccc(OCc2nc3ccccc3c(=O)n2N)c1,i,i,31,i,i
COC(=O)c1ccsc1NC(=O)CN1CCN(Cc2ccc3c(c2)OCO3)CC1,i,nt,i,nt,i
Cc1ccc2nc(N3CCN(Cc4nnnn4Cc4ccccc4)CC3)c(C#N)cc2c1,i,i,i,i,i
SMILES,PostGolgi yeast,Her2 expr inh,PostGolgi ctrl,tolC growth inh,Ecoli WT expand
CCOC(=O)c1cc2c(ccn2C)n1Cc1ccccc1C,i,i,i,69,i
O=C(Oc1ccccc1)c1ccccc1OS(=O)(=O)c1ccccc1,i,nt,i,nt,i
c1ccc2c(c1)CCN(c1nc3ccccc3n3cnnc13)C2,i,i,43,i,i
CCCC(=O)Nc1cc(-c2nnc(OC)c3ccccc23)ccc1N1CCCCC1,i,nt,42.8,nt,i
Cc1ccc(C(=O)CSc2nnc(-c3c[nH]c4ccccc34)o2)cc1,i,nt,i,nt,i
Cc1ccccc1Cn1c(C(=O)OC(C)C)cc2c1ccn2C,i,nt,i,nt,i
Nn1c(SC/C=C/c2ccccc2)nnc1-c1ccccn1,i,i,i,i,i
O=C(NCCc1ccccc1)C1CCCN1C(=O)Nc1ccc(F)cc1 (configuration not stated),i,i,i,i,i
CCCOc1ccc(C(=O)N2CCN(c3ccc(N)cc3Cl)CC2)cc1,i,i,i,i,i
COCCOC(=O)c1c(C)nc(SCC(=O)Nc2cccc3ccccc23)c(C#N)c1-c1ccco1,i,nt,i,nt,i
Cc1ccc(Cl)cc1N1CCN(C(=O)COc2ccc(S(=O)(=O)NC(C)C)cc2)CC1,i,i,i,63,i
Cc1ccc(COn2c(-c3ccc(Cl)cc3Cl)nc3ncccc32)cc1,i,nt,63.5,nt,i
Brc1ccccc1-c1nnc(COc2ncnc3c2cnn3-c2ccccc2)o1,i,i,74.4,i,i
O=c1[nH]c2ccccc2n1CCCSc1cnc2ccccc2n1,i,i,43,i,i
Clc1cccc(NCc2nnc(SCc3ccccc3Cl)o2)c1,i,nt,40,nt,i
O=c1cccccc1NCc1ccccc1,i,i,i,i,i
Cc1nc(N2CCN(c3ccccc3)CC2)nc2c1C(=O)CC(C)C2 (configuration not stated),i,i,37.3,i,i
N#Cc1ccccc1NCc1ccccc1,i,i,32,i,i
CCN1CCN(S(=O)(=O)c2ccc3ccccc3c2)CC1,i,nt,i,nt,i
COc1ccc(CCNC(=O)CSc2nnc(CNC(=O)c3ccccc3F)o2)cc1OC,i,i,i,i,i
COc1ccc(Cl)cc1NC(=O)c1nc2nc(C)cc(C(F)F)n2n1,i,i,i,i,i
COc1ccc(C2C(C(=O)c3ccco3)=C(O)C(=O)N2Cc2cccnc2)cc1OC (configuration not stated),i,i,34,i,i
COc1ccccc1NC(=O)c1sc2nc(-c3ccco3)ccc2c1N,i,-0.3,i,i,i
COc1ccccc1N1CCN(C(=O)CSc2nc3ccccc3c(=O)n2CC2CCCO2)CC1 (configuration not stated),i,i,i,i,i
O=C(NCc1ccco1)C(c1ccc(F)cc1)N(CC1CCCO1)C(=O)Cn1nnc2ccccc21 (configuration not stated),i,i,i,i,i
SMILES,PostGolgi yeast,Her2 expr inh,PostGolgi ctrl,tolC growth inh,Ecoli WT expand
Cc1cc(C)c(N2C(=NC(=O)CCCC(=O)O)SC3CS(=O)(=O)CC32)c(C)c1 (configuration not stated),i,i,i,i,i
CC(C)C(NS(=O)(=O)c1cccc2nsnc12)C(=O)Nc1nc2ccc(Cl)cc2s1 (configuration not stated),i,nt,47,nt,i
O=C(Cn1c(NCCCO)nc2ccccc21)c1cccc(Br)c1,i,i,i,i,i
O=C(O)c1cc(NCc2ccc3c(c2)OCO3)ccc1N1CCOCC1,31.9,i,i,i,i
CCc1nc2sc3ccccc3c(=O)c2c(=O)n1Cc1ccco1,i,i,i,91,i
CCOC(=O)C(C(=O)Nc1ccc(C)cc1)C1CCCCC1 (configuration not stated),i,nt,40,nt,i
Clc1cccc(COn2c(-c3ccc(Cl)cc3Cl)nc3ncccc32)c1,i,nt,71.1,nt,i
Cc1cc(C)c(S(=O)(=O)Nc2ccc3c4c(cccc24)CC3)c(C)c1,i,nt,61,nt,i
CCS(=O)(=O)N1CCN(c2ccc([N+](=O)[O-])c(NC(C)c3ccccc3)c2)CC1 (configuration not stated),i,nt,44,nt,i
CCNC(=O)CCCOc1ccc(Cl)cc1Cl,i,i,35.9,i,i
